Measurements from ChEMBL document CHEMBL4513216, “Probing the Open Global Health Chemical Diversity Library for Multistage-Active Starting Points for Next-Generation Antimalarials” (ACS Infect Dis, 2020).

Assay: Toxicity liver stage against HepG2, at 10uM
Type: cell-based
Design: test concentration 10 uM, cell line HepG2-A16-CD81EGFP
Settings: human, HepG2-A16-CD81EGFP cells; read-out: INHIBITION
Procedure, shortened: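 Uninfected HepG2-A16-CD81EGFP cells, 3 × 10^3 per well, 1536-well, plated on prespotted compound at 10 μM final, parasite-free screening media added to match infected plates; puromycin 10 μM positive, DMSO 0.5% negative; run in parallel with 48 h PbLuc assay at 37 °C, 5% CO2; viability by CellTiter-Glo luminescence, normalized to controls.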

Structure (SMILES) | cytotoxicity at 10 µM
COc1cccc2c1OCC(C(=O)NCCCn1nc(C)c(Cl)c1C)C2 (configuration not stated) | -4.12%
CCOc1ccc(C(=O)N2CCCC(n3ccnc3C)C2)cc1OC (configuration not stated) | -6.7%
CC(C)N(C)Cc1cn2c(n1)CN(Cc1ccsc1)CC2 | -16.1%
CO[C@H]1C[C@@H](O)C12CCN(C(=O)CCCOc1ccccc1)CC2 | -2.22%
CCC(CC)NC(=O)Cn1nc(C)nc1-c1ccccc1 | -7.22%
CCN(CC)CC1CCN(C(=O)CCn2cccn2)CC1 | -13.3%
CS(=O)(=O)NCC1CCN(C(=O)Oc2ccccc2)CC1 | -151%
COc1ccc(C(O)CNC(=O)NCc2csc(C)n2)cc1 (configuration not stated) | -6.12%
CC(C)(C)c1noc(CN2CCCc3cc(OC(F)(F)F)ccc32)n1 | -0.813%
CCn1ncc2c1CN(C(=O)c1ccc3c(c1)OCO3)CC2COC (configuration not stated) | 8.7%
CCCn1ncc(C(=O)N2CCN(C3Cc4ccccc4C3)CC2)c1C | -139%
Cc1noc(C(C)N(C)Cc2ccco2)n1 (configuration not stated) | 6.6%
Cc1cccc2c1cnn2CCCNC(=O)C1CC1 | 5.01%
CCC1CN(CCNC(C)=O)CCN1CCOC (configuration not stated) | -3.09%
CN(C)C(=O)N1CC[C@H]2[C@H]1CCN2c1nncs1 | -1.19%
O=C(CCCN1CCCCC1)N1CCN(C(=O)c2nc[nH]n2)CC1 | 7.81%
O=C(NCCc1cnccn1)c1cccc(S(=O)(=O)NC2CCOC2)c1 (configuration not stated) | 6.3%
CC(C)N(C)Cc1cncc2c1CCN(CC(=O)N(C)C)C2 | -100%
CC(C)N1CCc2[nH]nc(C(=O)N3CCCC3C)c2C1 (configuration not stated) | -6.25%
CC(C)c1nn(C)c(Cl)c1CNCc1ccc(N(C)C)nc1 | -13.6%
COc1ncccc1C(=O)NC1(c2cccc(F)c2)CCOCC1 | 10.9%

Structure (SMILES) | cytotoxicity at 10 µM
CCN1C(=O)CC[C@@H]2[C@H]1CCN2S(=O)(=O)c1cccs1 | 0.169%
O=C(O)c1cc(-c2ccoc2)cc(S(=O)(=O)N2CCSCC2)c1 | 0.49%
CCn1cnnc1C1CCN(C(=O)COc2ccccc2OC)CC1 | -4.41%
C=C(C)Cn1nc(C)c(CN2CCN(C3CCCCC3)C(=O)C2)c1C | 4.59%
Cc1cccc(C)c1OC1CCN(Cc2ccn(C)c(=O)c2)CC1 | -2.95%
CCN1CCC(NC(=O)NCC(O)c2ccc(Cl)c(F)c2)CC1 (configuration not stated) | -3.82%
Cc1ccc(NC(=O)Nc2cnc(N3CCN(C)CC3)nc2)cc1 | -15.4%
Cc1cccc(C(=O)NC2CCN(c3cnn(C)c3)C2=O)n1 (configuration not stated) | 3.48%
CN(C)c1ncccc1NC(=O)COC1CCCC1 | 0.189%
Cc1cnn(CC(C)NCc2csc(-c3cccs3)n2)c1 (configuration not stated) | -5.8%
CC(C)NC(=O)[C@H]1C[C@@H]2[C@@H](C1)OCCN2Cc1ccsc1 | 9.49%
N#Cc1ccc(OC2CCN(C(=O)c3ccc4c(c3)OCO4)CC2)nc1 | -14.7%
COCC(=O)N1CCC2(CC1)CNc1ccc(F)cc12 | 12.2%
CN(C)S(=O)(=O)N1C[C@H]2CCC[C@@]2(COCc2ccccn2)C1 | 0.718%
O=C(O)c1ccnc(-c2ccnc(N3CCC4(CCO4)CC3)n2)c1 | -10.7%
CCc1ccc2ncn(Cc3ncc[nH]3)c(=O)c2c1 | 11.1%
CCN(Cc1ccoc1)C(=O)NC1CCN(CC=C(C)C)CC1 | -3.89%
CCN(CC)c1ncc(Cl)c(C(=O)NC2CCC(O)CC2)n1 (configuration not stated) | -43.5%
CCc1cc(=O)n(CC(=O)N2CCC(C)CC2)c(-c2cccc(F)c2)n1 | 7.63%
CCC[C@H]1CN(S(C)(=O)=O)C[C@@H]1NC(=O)Cc1ccc(F)cc1C | -7.13%
Cc1cc(NC(=O)C(C)Nc2ccn(Cc3ccccn3)n2)on1 (configuration not stated) | -2.06%

Structure (SMILES) | cytotoxicity at 10 µM
CN1CCOCC12CCN(c1ccc(C#N)cc1)CC2 | -4.23%
Cc1cccnc1NC(=O)CC1(Cn2cnnn2)CCCCC1 | -5.62%
O=C1CC(c2ccc(C(F)(F)F)cc2)c2c(n3ccsc3nc2=O)N1 (configuration not stated) | -1.4%
COC(=O)N1CCCC(NC(=O)NCc2csc(C)n2)C1 (configuration not stated) | 3.93%
CC(C)c1nccn1C1CCCN(C(=O)C2=NN(C)C(=O)CC2)C1 (configuration not stated) | -24.6%
Cn1cccc1C(CNC(=O)COc1ccc(Cl)cc1Cl)N1CCCC1 (configuration not stated) | -8.64%
Cc1nn(-c2ccccc2)nc1C(=O)NCC(c1ccsc1)N(C)C (configuration not stated) | -22.3%
CCS(=O)(=O)NCCN1CCc2ccc(F)cc2C1C (configuration not stated) | 6.88%
Cc1cc(CC(=O)N2CCN(C)[C@@H]3CS(=O)(=O)C[C@@H]32)ccc1F | -3.89%
Cc1cc(-c2cccc3c2CCNC3)cnc1-n1cnnc1 | -0.972%
Cc1ccnn1CCC(=O)N1CCCC[C@]2(C)NC(=O)CCC[C@H]12 | -0.822%
CC(C)Nc1nc(N2CCCC2)nc2c1CN(C(C)C)CC2 | 2.06%
Cc1cc(N2CCC(C(=O)O)(n3ccc(C(C)C)n3)CC2)nc(N)n1 | 0.445%
CCc1nnc(NC(=O)c2ccc(C3CCCN3CC(C)C)s2)s1 (configuration not stated) | 2.14%
CCn1cnnc1C1CCN(C(=O)c2c(C)oc(C)c2C)CC1 | 5.89%
Cc1ccc(CC(=O)N2CCn3cc(Cn4cncn4)nc3C2)cc1 | -138%
CCCC1C=CCN1C(=O)c1cc(COc2ccccc2)[nH]n1 (configuration not stated) | 9.8%
Cc1cccc(C2(C(=O)NCC3CN(C)CCO3)CC2)c1 (configuration not stated) | -7.45%
N#Cc1ccccc1OCCN1CCCC(c2noc(C3CC3)n2)C1 (configuration not stated) | 5.87%
CN(CCc1ccccn1)c1cc(N2CCCCC2)ncn1 | 3.61%
COc1cc2c(cc1OC)CN(Cc1ncccc1C(=O)O)CC2 | 5.31%

Structure (SMILES) | cytotoxicity at 10 µM
Cc1ccc(C)c(NC(=O)c2coc(C)n2)c1 | -5.97%
Cc1cnn(CCC(=O)NS(=O)(=O)N2CCc3ccccc32)c1 | 4.72%
Cc1cc(C)c(C(=O)N2CCOCC2c2c(C)n[nH]c2C)o1 (configuration not stated) | -4.01%
Cn1cc(C2COC3(CCN(C(=O)c4ccccn4)CC3)C2)cn1 (configuration not stated) | -87.1%
CC(C)(C)SCCNC(=O)[C@@]12CNC[C@@H]1CN(S(C)(=O)=O)C2 | 0.251%
Cc1nc(CN(C)C2CCN(Cc3cccc(F)c3)C2)no1 (configuration not stated) | -15%
CC(=O)N[C@@H]1CN(c2nc(C(N)=O)cs2)C[C@H]1c1ccc(C)o1 | -41.2%
COC(=O)c1sccc1S(=O)(=O)NCC1(O)CCOc2ccccc21 (configuration not stated) | -10.9%
COc1ccc(CN2C[C@@H]3OCCN(CCN(C)C)[C@@H]3C2)cc1 | -86.9%
Cc1nn(CC(=O)O)c2nccc(-c3ccc(F)cc3)c12 | -4.17%
Cc1ccc(CN(Cc2ccncc2)C2CCN(C)CC2)s1 | 7.39%
CCOC(=O)c1coc(N2CCN(Cc3ccc(C)cc3)C(=O)C2)n1 | -0.0261%
c1cnn(-c2ccc(CN3CCOC(Cn4cncn4)C3)cc2)c1 (configuration not stated) | -13.6%
Cc1cc2nc(O)c(O)nc2cc1S(=O)(=O)NC1CC1 | 9.43%
Cc1ccccc1OCC(=O)N1CCN(C2CCOC2=O)CC1 (configuration not stated) | -19.3%
c1cncc(CC2CN(c3cccnc3)CCO2)c1 (configuration not stated) | -0.41%
O=C(Nc1nc2c(s1)CNCC2)NC1CCCC1 | -2.37%
Cc1oc(C(=O)O)cc1S(=O)(=O)Nc1cc(Br)ccc1Cl | 0.386%
CNCCc1nc2cc(Cl)ccc2[nH]1 | 21.2%
